Consider seven compounds from ChEMBL document CHEMBL1123293, “Potent vasopressin antagonists lacking the proline residue at position 7” (J Med Chem, 1986).

The structures appear in SMILES notation.

Test [1] deals with Rattus norvegicus. The test can be described thus: Dose required to decrease urine osmolality in rats from the hydropenic levels (~1500 mOsm/kg of H20) 300 mOsm/kg H20. The format is functional. The method, boiled down: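 Male rats were deprived of food and water overnight to give a stable hydropenic state (urine osmolality ~1500 mOsm/kg H₂O). Rats were kept in metabolism cages, four per cage, and given vehicle or one of four doses. Urine volume and osmolality were measured. ED (µg/kg) to lower Uosm to 300 mOsm/kg H₂O was averaged from one to three dose-response curves per peptide.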

In test [2] the target is Vasopressin V2 receptor (Sus scrofa) (UniProt P32307). The experiment in a line: Affinity for vasopressin V2-receptor of porcine renal medullary membrane. The format is tissue-based. The conditions noted are these: Renal medulla. The procedure, abridged: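 Porcine renal medullary membrane preparation; displacement of [³H]LVP binding. K_bind calculated from the IC50 by the competitive-inhibition relation Kb = IC50/(1 + L/K_D), with K_D taken as the dissociation constant of [³H]LVP.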

Test [3] deals with Vasopressin V2 receptor (Sus scrofa, UniProt P32307). The experiment in a line: Inhibition of LVP stimulated adenylate cyclase activity in pig kidney medullary membrane. The format is functional, cell membranes. The method, boiled down:
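LVP-stimulated adenylate cyclase in pig kidney medullary membranes. The inhibition constant K_i was derived from the competitive-inhibition equation. Values are the mean of triplicate determinations.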

Chain of Vasopressin V2 receptor (Sus scrofa) (P32307 whole entry): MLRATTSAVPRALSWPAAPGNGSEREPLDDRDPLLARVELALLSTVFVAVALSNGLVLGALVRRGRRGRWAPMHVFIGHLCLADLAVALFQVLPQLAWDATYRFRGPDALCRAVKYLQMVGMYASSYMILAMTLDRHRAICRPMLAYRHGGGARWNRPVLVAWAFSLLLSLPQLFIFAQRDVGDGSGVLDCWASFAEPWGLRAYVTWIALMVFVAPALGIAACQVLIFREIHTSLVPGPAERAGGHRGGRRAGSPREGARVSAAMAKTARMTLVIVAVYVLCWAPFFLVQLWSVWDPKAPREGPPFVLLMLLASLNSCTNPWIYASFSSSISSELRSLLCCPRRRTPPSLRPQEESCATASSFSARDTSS
Chain of Vasopressin V2 receptor (P32307 whole entry): as above

As to `CCOc1ccc(C[C@H]2NC(=O)CC3(CCCCC3)SSC[C@@H](C(=O)N3CCC[C@H]3C(=O)N[C@@H](CCCN=C(N)N)C(=O)NCC(N)=O)NC(=O)[C@H](CC(N)=O)NC(=O)[C@H](C(C)C)NC(=O)[C@H](Cc3ccccc3)NC2=O)cc1`, the ED300 in test [1] was determined as 11 µg/kg.

In the case of `CCOc1ccc(C[C@@H]2NC(=O)CC3(CCCCC3)SSC[C@H](C(=O)N3CCC[C@H]3C(=O)N[C@@H](CCCN=C(N)N)C(=O)NCC(N)=O)NC(=O)[C@@H](CC(N)=O)NC(=O)[C@H](C(C)C)NC(=O)[C@@H](Cc3ccccc3)NC2=O)cc1`, the K bind in test [2] is 12 nM.

By Ki is commonly meant a dissociation constant, usually derived from enzyme kinetics or from competition with a known ligand. Higher therefore signals weaker binding. On to `CCOc1ccc(C[C@H]2NC(=O)CC3(CCCCC3)SSC[C@@H](C(=O)N[C@@H](CCCNC(=N)N)C(N)=O)NC(=O)[C@H](CCN)NC(=O)[C@H](C(C)C)NC(=O)[C@H](Cc3ccccc3)NC2=O)cc1`, for which, in test [3], affinity was put at a Ki of 2.5 nM.

`CCOc1ccc(C[C@@H]2NC(=O)CC3(CCCCC3)SSC[C@H](C(=O)N[C@H](CCCN=C(N)N)C(N)=O)NC(=O)[C@@H](CCN)NC(=O)[C@H](C(C)C)NC(=O)[C@@H](Cc3ccccc3)NC2=O)cc1`: the K bind in test [2] was 4.4 nM.

In test [1], `CCOc1ccc(C[C@H]2NC(=O)CC3(CCCCC3)SSC[C@@H](C(=O)N3CCC[C@H]3C(=O)N[C@@H](CCCN=C(N)N)C(N)=O)NC(=O)[C@H](CC(N)=O)NC(=O)[C@H](C(C)C)NC(=O)[C@H](Cc3ccccc3)NC2=O)cc1` displayed an ED300 of 9 µg/kg.

Turning to `CCOc1ccc(C[C@@H]2NC(=O)CC3(CCCCC3)SSC[C@H](C(=O)N[C@@H](CCCCN)C(N)=O)NC(=O)[C@@H](CCN)NC(=O)[C@H](C(C)C)NC(=O)[C@@H](Cc3ccccc3)NC2=O)cc1`, the K bind in test [2] was determined as 26 nM.

Turning to `CCOc1ccc(C[C@@H]2NC(=O)CC3(CCCCC3)SSC[C@H](C(=O)N3CCC[C@H]3C(=O)N[C@@H](CCCN=C(N)N)C(N)=O)NC(=O)[C@@H](CC(N)=O)NC(=O)[C@H](C(C)C)NC(=O)[C@@H](Cc3ccccc3)NC2=O)cc1`, in test [2], the K bind was determined as 12 nM.
